# Most compounds without a hit are left out; they make up all but 2.3% or so of the library.
# PRMT1 inh: blocks human protein arginine methyltransferase 1 | Q99873 | recombinant PRMT1, activity-based probe fluorescence polarization | inhibition, % at 2.79 µM | 370,000 tested, 1.3% active | AID 652257;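 active = inhibition above about 21% made by adding two undisclosed values, limit read from the data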
# PAD4 inh: blocks human protein arginine deiminase 4 | inhibition, % at 6.36 µM | recombinant PAD4, RCA probe fluorescence polarization | 330,000 tested, 0.41% active | AID 485272;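 active = percent inhibition above a cutoff equal to the mean of all tested compounds plus 3 SD, cut at about 15% in these data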;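 also: 0% = PAD4 with RCA probe and DMSO and 100% = probe without PAD4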
# Target sequence (Q9UM07 whole entry, looked up): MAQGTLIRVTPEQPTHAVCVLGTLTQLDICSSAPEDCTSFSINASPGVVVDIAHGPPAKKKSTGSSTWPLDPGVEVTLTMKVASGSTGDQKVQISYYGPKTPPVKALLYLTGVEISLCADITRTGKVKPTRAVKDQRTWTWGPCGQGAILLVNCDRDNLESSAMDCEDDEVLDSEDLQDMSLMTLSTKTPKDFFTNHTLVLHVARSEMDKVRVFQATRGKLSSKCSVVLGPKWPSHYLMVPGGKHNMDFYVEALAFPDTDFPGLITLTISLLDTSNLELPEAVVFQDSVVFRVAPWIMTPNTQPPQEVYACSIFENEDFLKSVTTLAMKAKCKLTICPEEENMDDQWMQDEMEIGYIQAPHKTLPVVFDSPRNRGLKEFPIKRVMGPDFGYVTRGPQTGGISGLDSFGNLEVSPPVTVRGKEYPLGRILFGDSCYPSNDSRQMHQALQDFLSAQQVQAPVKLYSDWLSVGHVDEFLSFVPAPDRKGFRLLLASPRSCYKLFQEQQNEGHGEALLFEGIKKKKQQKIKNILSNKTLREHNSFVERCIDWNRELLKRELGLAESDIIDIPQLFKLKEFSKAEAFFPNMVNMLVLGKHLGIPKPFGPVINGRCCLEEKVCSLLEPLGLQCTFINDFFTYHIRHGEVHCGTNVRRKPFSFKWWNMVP
# RBBP9 inh: blocks human serine hydrolase RBBP9 | O75884 | recombinant RBBP9, FP-Rh probe fluorescence polarization | inhibition, % at 7.94 µM | 220,000 tested, 0.2% active;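 active = inhibition above the campaign mean of all tested compounds plus 3 SD, cut at about 14% in these data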;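 also: plate controls were DMSO wells with RBBP9 for no effect and wells lacking RBBP9 protein for full effect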
#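 Controls: DMSO-treated enzyme wells and wells lacking RBBP9 | Material: RBBP9 protein | Technique: Fluorescence polarization | Replication: Single well per compound, no replicates | Buffer or medium: Tris-NaCl-Pluronic buffer, pH 8.0 | Timing: 30 min compound preincubation, 45 min probe labeling, 25 °C | Read-out basis: Percent inhibition from mP, scaled between DMSO and no-protein wells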
# PME-1 primary: PME-1 (human) inhibition | recombinant PME-1, FP-Rh probe fluorescence polarization | Q9Y570 | 320,000 tested, 0.53% active | inhibition, % at 5.9 µM;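 active = inhibition above the campaign mean of all compounds plus 3 SD, cut at about 26% in these data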;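 also: competitive labeling of PME-1 active site by serine hydrolase directed probe; 0% = PME-1 with DMSO and 100% = wells lacking PME-1 enzyme; inhibitors block probe labeling so polarization falls and inhibition rises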
# GSTO1 counter: counter-screen for RBBP9 inhibitors: inhibitors of human GSTO1; AID 1974; inhibition, % at 5.96 µM; recombinant GSTO1, activity-based probe fluorescence polarization; 300,000 tested, 1.1% active; P78417;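 active = inhibition above the campaign mean inhibition plus 3 SD, cut at about 35% in these data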;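 also: 0% = GSTO1-1 with DMSO and 100% = wells lacking GSTO1-1 enzyme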
# Fam108B counter: blocks mouse Fam108B hydrolase in RBBP9 counter-screen; 300,000 tested, 0.33% active; recombinant Fam108B, FP-Rh probe fluorescence polarization; inhibition, % at 9.51 µM;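 active = inhibition above the screen mean inhibition plus 3 SD, computed separately per campaign, cut at about 18% in these data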;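 also: inhibitors lower polarization as less probe binds the enzyme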
# Fam108b confirm: confirmation of mouse Fam108b serine hydrolase inhibitors; shares compounds with Fam108B counter; recombinant Fam108b, FP-Rh probe fluorescence polarization; inhibition, % at 9.51 µM; 930 tested, 44% active; AID 1978;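 active = inhibition above a limit from the primary screen, the mean over all compounds plus 3 SD, cut at about 19% in these data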;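 also: 0% = median of active Fam108b wells and 100% = catalytically dead S170A mutant; inhibitors free the probe so polarization falls as inhibition rises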
# Fam108b ABPP HTS: inhibits mouse Fam108b in gel-based ABPP; recombinant Fam108b, fluorophosphonate probe; 260 tested, 44% active; shares compounds with Fam108B counter; inhibition, % at 20 µM; AID 588649; in the data active = inhibition above about 40%
# GSTO1 inh conf: confirmation of human GSTO1 inhibitors; shares compounds with GSTO1 counter; 2,400 tested, 54% active; inhibition, % at 5.96 µM; recombinant GSTO1, probe fluorescence polarization;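 active = inhibition above the primary screen's cutoff, its mean inhibition plus 3 SD, cut at about 35% in these data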;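 also: loss of polarization as inhibitors block binding of rhodamine sulfonate ester activity probe; 0% = GSTO1 with DMSO and 100% = wells lacking GSTO1 enzyme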
# PAD4 confirm: PAD4 (human) inhibition, confirmed | shares compounds with PAD4 inh | recombinant PAD4, RCA probe fluorescence polarization | inhibition, % at 6.36 µM | 1,200 tested, 28% active | AID 488796;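 active = mean inhibition across replicates above the hit cutoff set by the earlier primary screen, cut at about 15% in these data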;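 also: inhibitors block active-site labeling by the probe so polarization falls; 0% = PAD4 with probe and DMSO and 100% = probe without PAD4 enzyme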
# PRMT1 confirm: PRMT1 (human) inhibition, FP confirmation | shares compounds with PRMT1 inh | recombinant His-PRMT1, activity-based probe fluorescence polarization | inhibition, % at 2.79 µM | 3,300 tested, 42% active | AID 687036;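 active = mean inhibition across replicates above the hit cutoff derived for the earlier primary screen, cut at about 22% in these data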
# Active calls of the source: *; / = no result shown.
SMILES,PRMT1 inh,PAD4 inh,RBBP9 inh,PME-1 primary,GSTO1 counter,Fam108B counter,Fam108b confirm,GSTO1 inh conf,PAD4 confirm,others
CC(C)c1ccc(Nc2n[nH]c(=S)s2)cc1,17,/,/,/,/,/,/,/,/,
Cc1nc2ccccc2n2c(O)c(CC(=O)O)cc12,44*,75*,-6,22,14,18*,11,/,39*,
O=C(COC(=O)c1cccc(-n2cnnn2)c1)c1ccccc1,-1,-2,/,0,7,0,/,/,/,
O=C1C=C(N2CCOCC2)c2ccccc2C1=O,4,60*,/,28*,90*,58*,66*,99*,66*,Fam108b ABPP HTS=20
CCOc1ccc(NS(=O)(=O)c2cc(OC)ccc2OC)cc1,5,-2,-4,-3,1,0,/,/,/,
CC1=NN(c2ccc(Cl)cc2)C(=O)C1C(c1cccc(O)c1)c1c(C)[nH]n(-c2ccc(Cl)cc2)c1=O (centres undefined),/,73*,-1,17,66*,31*,17,56*,-4,
O=C1C(Cl)=C(Nc2ccc3cn[nH]c3c2)C(=O)c2ccccc21,43*,48*,13,29*,83*,20*,31*,90*,15*,Fam108b ABPP HTS=70*
O=C1C(Nc2ccccc2)=C/C(=N/S(=O)(=O)c2cccs2)c2ccccc21,/,63*,4,32*,84*,36*,57*,95*,58*,
Cc1cc2c(N)cccc2nn1,44*,120*,4,58*,65*,25*,16,110*,-2,
CCCCn1c(NC(=O)c2ccccc2Cl)c(C#N)c2nc3ccccc3nc21,-2,72*,-10,27*,94*,38*,54*,64*,29*,Fam108b ABPP HTS=10
S=C(NCc1ccco1)Nc1ccc(Cl)c(Cl)c1,7,3,-15,0,-6,-2,/,/,/,
Cc1ccc([N+](=O)[O-])c(OCC(=O)OCC(=O)c2ccccc2)c1,1,-3,-4,2,1,-2,/,/,/,
CCOC(=O)CC(=O)CSc1nc(-c2cccnc2)cc(C)c1C#N,5,-3,-7,-11,6,-2,/,/,/,
COc1cc2ccnc(C=NO)c2cc1OC,5,/,/,/,/,/,/,/,/,
COC(=O)c1ccccc1NC1=C/C(=N\S(=O)(=O)c2ccc(C(=O)O)cc2)c2ccccc2C1=O,/,25*,/,21,86*,57*,72*,85*,66*,Fam108b ABPP HTS=15
CN1C(=O)NC(c2ccccc2[N+](=O)[O-])C2=C1CCCC2=O (centres undefined),36*,102*,/,84*,71*,68*,24*,38*,62*,
O=C(CCSCCC(=O)NN=Cc1cccc(Cl)c1)NN=Cc1cccc(Cl)c1,0,/,/,/,/,/,/,/,/,
COC(C(=O)Nc1ccc(C(N)=O)cc1)c1ccccc1 (centres undefined),0,-1,-7,4,1,-1,/,/,/,
COC(=O)c1ccccc1NC1=C/C(=N\S(=O)(=O)c2cccs2)c2ccccc2C1=O,6,38*,7,18,79*,20*,9,84*,35*,
C=Cc1c(C)c2cc3[nH]c(cc4nc(cc5nc(cc1[nH]2)C(C)=C5CCC(=O)O)C(CCC(=O)O)=C4C)c(C)c3C=C,27*,24*,/,-4,89*,46*,44*,82*,3,Fam108b ABPP HTS=0
COc1ccc(CNC(=O)CSC(=S)N2CCCC2)cc1,3,/,/,/,/,/,/,/,/,
COc1cc(C(=O)N2CCN(C/C=C/c3ccccc3)CC2)cc(OC)c1OC,0,-1,0,-5,0,-2,/,/,/,
CCC(CNc1cc(OC)cc2cccnc12)NC1CCCCC1 (centres undefined),32*,90*,8,38*,80*,30*,3,9,14,
Nc1cc2nsnc2cc1Br,40*,78*,-4,47*,92*,71*,62*,91*,53*,Fam108b ABPP HTS=50*
C[C@H]1CN([C@@H](C)CO)C(=O)CCCn2cc(nn2)CO[C@@H]1CN(C)S(=O)(=O)c1ccc(Cl)cc1,1,/,/,/,/,/,/,/,/,
SMILES,PRMT1 inh,PAD4 inh,RBBP9 inh,PME-1 primary,GSTO1 counter,Fam108B counter,Fam108b confirm,GSTO1 inh conf,PAD4 confirm,others
CCCSc1nnc(NC(=O)c2sc3nc(-c4cccs4)ccc3c2N)s1,28*,5,-8,42*,-26,22*,-107,/,/,PRMT1 confirm=5
CSc1nc(NCCOCCO)c2sc3nc(-c4ccco4)c4c(c3c2n1)CCC4,41*,-8,-5,-5,21,29*,5,/,/,PRMT1 confirm=24*
COc1cc(Br)c(C(=O)c2nccc3cc(OC)c(OC)cc23)cc1OC,-1,73*,/,22,94*,63*,62*,90*,59*,Fam108b ABPP HTS=0
Cc1ccc(S(=O)(=O)/N=C2/C=C(Sc3ncn[nH]3)C(=O)c3ccccc32)cc1,/,39*,1,46*,96*,80*,65*,88*,10,
O=C1C=C(Nc2ccccc2C(=O)O)c2ccccc2C1=O,13,18*,-1,4,75*,21*,36*,88*,61*,Fam108b ABPP HTS=0
CC(=O)OCC1=C(C(=O)O)N2C(=O)C(NC(=O)Cn3nc(C(F)F)c(Cl)c3C)C2SC1 (centres undefined),20,-4,-8,-1,4,-8,/,/,/,
CCCN1C(=O)/C(=c2\sc3nc(=O)c(Cc4ccc(C)cc4)nn3c2=O)c2ccccc21,13,-1,-5,-1,-2,-2,/,/,/,
O=C(NN=Cc1cc(Cl)c(O)c(Cl)c1)c1cc2c(ccc3ccccc32)o1,/,/,/,/,/,/,/,/,/,Fam108b ABPP HTS=0
COCCCNC(=O)CN1C(=O)c2cccc3cccc1c23,-5,-2,/,3,-1,-1,/,/,/,
COC(=O)c1c(Cl)c2n3ccccc3c(C)c(-c3ccccc3)c-2c1C(=O)OC,34*,16*,-3,16,29,19*,10,/,6,
CC(OC(=O)c1c2c(nc3ccccc13)/C(=C\c1ccc3c(c1)OCO3)CCC2)C(=O)Nc1ccc(S(N)(=O)=O)cc1 (centres undefined),/,/,-1,/,/,/,/,/,/,
O=C(O)CCNc1cc(N2CCN(C(=O)c3ccco3)CC2)c2noc3c2c1C(=O)c1ccccc1-3,25*,21*,/,-9,63*,38*,11,75*,-46,
